The text below walks through data of ChEMBL document CHEMBL1141764, “Pentasaccharide glycosides from the roots of Ipomoea murucoides” (2005).

Type in all cases: functional
Experiment [1] can be described thus: (§1) Cytotoxicity against human UISO-SQC1 cells after 72 hrs. To be noted: UISO-SQC1, 72 h, read-out: ED50 (the source's name). The method, boiled down:
(§2)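 Cells kept in RPMI with 10% FBS at 37 °C, 5% CO2, humidified. Log-phase cells exposed in triplicate to 1.0-100 µg/mL for 72 h at 37 °C. Cell density read by protein analysis. ED50 (dose giving 50% inhibition of control growth) estimated from semilog plot of concentration (µg/mL) versus percent viable cells.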

Another experiment has as its system HCT-15. Briefly: Cytotoxicity against human HCT15 cells after 72 hrs. To be noted: for EC50: HCT-15, 72 h, read-out: ED50 (the source's name). The essentials:
as §2

In a further experiment the test system is OVCAR-5. Nature of the experiment: Cytotoxicity against human OVCAR5 cells after 72 hrs. To be noted: OVCAR-5, 72 h, read-out: ED50 (the source's name). The essentials: as §2
A further experiment deals with UISO-SQC1. Described as §1. The method, boiled down: as §2

The structures appear in SMILES notation. In brackets after ≈: the same amount, converted by molar mass. Activity calls are given as the source filed them. The rule behind the calls is not given here.

For `CCCCCCCCCCCC(=O)O[C@H]1[C@H](O[C@@H]2[C@@H](O)[C@H]3OC(=O)CCCCCCCCCC(CCCCC)O[C@@H]4O[C@H](C)[C@@H](O)[C@H](O)[C@H]4OC3O[C@H]2C)O[C@@H](C)[C@H](O[C@@H]2O[C@@H](C)[C@H](OC(=O)C(C)CC)[C@@H](O)[C@H]2O[C@@H]2O[C@H](CO)[C@@H](O)[C@H](O)[C@H]2O)[C@H]1O` (stereo not given in full) [MURUCIN 4], the EC50 (in experiment [1]; in the experiment with HCT-15; with OVCAR-5) was above 20 µg/mL each time.
On to `CCCCCCCCCCCC(=O)O[C@H]1[C@H](O[C@@H]2[C@@H](O)[C@H]3OC(=O)CCCCCCCCCC(CCCCC)O[C@@H]4O[C@H](C)[C@@H](O)[C@H](O)[C@H]4OC3O[C@H]2C)O[C@@H](C)[C@H](O[C@@H]2O[C@@H](C)[C@H](OC(C)=O)[C@@H](O)[C@H]2O[C@@H]2O[C@H](CO)[C@@H](O)[C@H](O)[C@H]2O)[C@H]1O` (stereo not given in full) [MURUCIN 1], for which the result with UISO-SQC1 and with HCT-15 was inactive. Also, in the experiment on OVCAR-5, the EC50 came out at 5 µg/mL (≈ 4.08 µM).
Regarding `CCCCCCCCCCCC(=O)O[C@H]1[C@H](O[C@@H]2[C@@H](O)[C@H]3OC(=O)CCCCCCCCCC(CCCCC)O[C@@H]4O[C@H](C)[C@@H](O)[C@H](O)[C@H]4OC3O[C@H]2C)O[C@@H](C)[C@H](O[C@@H]2O[C@@H](C)[C@H](OC(=O)CCC)[C@@H](O)[C@H]2O[C@@H]2O[C@H](CO)[C@@H](O)[C@H](O)[C@H]2O)[C@H]1O` (stereo not given in full) [MURUCIN 3], the EC50 (in experiment [1]; in the experiment on HCT-15; in the experiment on OVCAR-5) was above 20 µg/mL throughout.
On to `CCCCCCCCCCCC(=O)O[C@H]1[C@H](O[C@@H]2[C@@H](O)[C@H]3OC(=O)CCCCCCCCCC(CCCCC)O[C@@H]4O[C@H](C)[C@@H](O)[C@H](O)[C@H]4OC3O[C@H]2C)O[C@@H](C)[C@H](O[C@@H]2O[C@@H](C)[C@H](OC(=O)CC)[C@@H](O)[C@H]2O[C@@H]2O[C@H](CO)[C@@H](O)[C@H](O)[C@H]2O)[C@H]1O` (stereo not given in full) [MURUCIN 2], for which the EC50 (in experiment [1]; with HCT-15; in the experiment with OVCAR-5) was above 20 µg/mL in each case.
On to `CCCCCCCCCCCC(=O)O[C@H]1[C@H](O[C@@H]2[C@@H](O)[C@H]3OC(=O)CCCCCCCCCC(CCCCC)O[C@@H]4O[C@H](C)[C@@H](O)[C@H](O)[C@H]4OC3O[C@H]2C)O[C@@H](C)[C@H](O[C@@H]2O[C@@H](C)[C@H](OC(=O)C(C)C(C)O)[C@@H](O)[C@H]2O[C@@H]2O[C@H](CO)[C@@H](O)[C@H](O)[C@H]2O)[C@H]1O` (stereo not given in full) [MURUCIN 5], for which the EC50 (in experiment [1]; in the experiment with HCT-15; in the experiment with OVCAR-5) was above 20 µg/mL throughout.
